Values after ≈ are worked out from the molar mass of the structure shown. Active and inactive are the calls of the source. The calls are words filed in the database; no cut-off is given here.
Key:
Candida albicans [1] = test: Antifungal activity against Candida albicans ATCC 10231 incubated for 48 hrs by modified CLSI M27-A3 protocol based method; assay type: functional; details: ATCC 10231, 48 h, read-out: MIC100
Summary of the method: (§1)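 For C. albicans ATCC 10231, C. krusei ATCC 6258 and C. parapsilosis ATCC 22019, MIC-0 was read, meaning complete growth inhibition. For azole controls, MIC-2 (50% growth inhibition) was reported instead. Caspofungin and voriconazole were tested here; other controls came from earlier work.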

Candida albicans [2] = test: Antifungal activity against Candida albicans ATCC 64124 incubated for 48 hrs by modified CLSI M27-A3 protocol based method; assay type: functional; details: ATCC 64124, 48 h
Candida albicans [3] = test: Antifungal activity against ITC and FLC-susceptible Candida albicans ATCC MYA-2876 incubated for 48 hrs by modified CLSI M27-A3 protocol based method; assay type: functional; details: ATCC MYA-2876, 48 h
Summary of the method: (§2)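 Because these Candida strains show trailing growth, MIC-2 was read, meaning 50% growth inhibition. Caspofungin and voriconazole were tested here; other controls came from earlier work.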

Candida albicans [4] = test: Antifungal activity against ITC and FLC-resistant Candida albicans ATCC MYA-90819 incubated for 48 hrs by modified CLSI M27-A3 protocol based method; assay type: functional; details: ATCC MYA-90819, 48 h
Candida albicans [5] = test: Antifungal activity against ITC and FLC-susceptible Candida albicans ATCC MYA-2310 incubated for 48 hrs by modified CLSI M27-A3 protocol based method; assay type: functional; details: ATCC MYA-2310, 48 h
Candida albicans [6] = test: Antifungal activity against ITC and FLC-resistant Candida albicans ATCC 1237 incubated for 48 hrs by modified CLSI M27-A3 protocol based method; assay type: functional; details: ATCC 1237, 48 h; summary of the method: as §2
Candida albicans [7] = test: Antifungal activity against ITC and FLC-resistant Candida albicans ATCC MYA-1003 incubated for 48 hrs by modified CLSI M27-A3 protocol based method; assay type: functional; details: ATCC MYA-1003, 48 h; summary of the method: as §2
Nakaseomyces glabratus = test: Antifungal activity against Candida glabrata ATCC 2001 incubated for 48 hrs by modified CLSI M27-A3 protocol based method; assay type: functional; details: ATCC 2001, 48 h
Pichia kudriavzevii = test: Antifungal activity against Candida krusei ATCC 6258 incubated for 48 hrs by modified CLSI M27-A3 protocol based method; assay type: functional; details: ATCC 6258, 48 h; for MIC: read-out: MIC100; summary of the method: as §1
Candida parapsilosis = test: Antifungal activity against Candida parapsilosis ATCC 22019 incubated for 48 hrs by modified CLSI M27-A3 protocol based method; assay type: functional; details: Lodderomyces parapsilosis, ATCC 22019, 48 h; for MIC: read-out: MIC100; summary of the method: as §1
Aspergillus flavus = test: Antifungal activity against Aspergillus flavus ATCC MYA-3631 incubated for 48 hrs by CLSI M38-A2 protocol based method; assay type: functional; details: ATCC MYA-3631, 48 h, read-out: MIC100
Aspergillus nidulans = test: Antifungal activity against Aspergillus nidulans ATCC 38163 incubated for 48 hrs by CLSI M38-A2 protocol based method; assay type: functional; details: ATCC 38163, 48 h; for MIC: read-out: MIC100
Aspergillus terreus = test: Antifungal activity against Aspergillus terreus ATCC MYA-3633 incubated for 48 hrs by CLSI M38-A2 protocol based method; assay type: functional; details: ATCC MYA-3633, 48 h; for MIC: read-out: MIC100
Candida albicans [8] = test: Induction of membrane permeabilization in Candida albicans ATCC 10231 at 1 to 4 times MIC incubated for 1 hr by propidium iodide staining based fluorescence microscopy; assay type: functional, organism-based
Summary of the method: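 C. albicans ATCC 10231 treated at 1× and 4× MIC and stained with propidium iodide, a membrane-impermeant dye, to detect membrane damage. Untreated cells, FLC (7.8 µg/mL) and KANB (C14) (7.8 µg/mL) serve as comparators.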

Candida albicans [9] = test: Antifungal activity against Candida albicans ATCC 10231 at 0.5 to 4 times MIC incubated for 3 to 24 hrs by time kill assay

| Compound | MIC (Candida albicans [1]) [µM] | MIC50 (Candida albicans [2]) [µM] | MIC50 (Candida albicans [3]) [µM] | MIC50 (Candida albicans [4]) [µM] | MIC50 (Candida albicans [5]) [µM] | MIC50 (Candida albicans [6]) [µM] | MIC50 (Candida albicans [7]) [µM] | MIC50 (Nakaseomyces glabratus) [µM] | MIC (Pichia kudriavzevii) [µM] | MIC (Candida parapsilosis) [µM] | MIC (Aspergillus flavus) [µM] | MIC (Aspergillus nidulans) [µM] | MIC (Aspergillus terreus) [µM] | Activity (Candida albicans [8]) | MIC50 (Pichia kudriavzevii) [µM] | MIC50 (Candida parapsilosis) [µM] | MIC50 (Aspergillus nidulans) [µM] | MIC50 (Aspergillus terreus) [µM] | Activity (Candida albicans [9]) |
| --- | --- | --- | --- | --- | --- | --- | --- | --- | --- | --- | --- | --- | --- | --- | --- | --- | --- | --- | --- |
| CCCCCC(O)(Cn1cncn1)c1cccc(Cl)c1 (centres undefined) | > 106 | 106 (≈ 31.3 µg/mL) | > 106 | 13.3 (≈ 3.91 µg/mL) | 6.6 (≈ 1.94 µg/mL) | 6.6 (≈ 1.94 µg/mL) | > 106 | > 106 | > 106 | > 106 | 13.3 (≈ 3.91 µg/mL) | 0.2 (≈ 0.0588 µg/mL) | 1.6 (≈ 0.47 µg/mL) | – | – | – | – | – | – |
| CC(O)(Cn1cncn1)c1ccc(F)cc1F (centres undefined) | > 131 | > 131 | > 131 | > 131 | > 131 | > 131 | 65.2 (≈ 15.6 µg/mL) | > 131 | > 131 | 16.3 (≈ 3.9 µg/mL) | > 131 | 131 (≈ 31.3 µg/mL) | > 131 | – | – | – | – | – | – |
| CCCCCCC(O)(Cn1cncn1)c1cccc(F)c1 (centres undefined) | > 107 | > 107 | 6.7 (≈ 1.95 µg/mL) | 6.7 (≈ 1.95 µg/mL) | 6.7 (≈ 1.95 µg/mL) | 3.3 (≈ 0.962 µg/mL) | 107 (≈ 31.3 µg/mL) | 26.8 (≈ 7.81 µg/mL) | 13.4 (≈ 3.9 µg/mL) | 6.7 (≈ 1.95 µg/mL) | > 107 | 13.4 (≈ 3.9 µg/mL) | 107 (≈ 31.3 µg/mL) | – | – | – | – | – | – |
| CCCCCCCCCCC(O)(Cn1cncn1)c1ccc(F)cc1F (centres undefined) | 21.3 (≈ 7.78 µg/mL) | 42.7 (≈ 15.6 µg/mL) | 21.3 (≈ 7.78 µg/mL) | 85.6 (≈ 31.3 µg/mL) | 21.3 (≈ 7.78 µg/mL) | > 85.6 | > 85.6 | 21.3 (≈ 7.78 µg/mL) | 0.66 (≈ 0.241 µg/mL) | 0.33 (≈ 0.121 µg/mL) | > 85.6 | 0.66 (≈ 0.241 µg/mL) | 10.7 (≈ 3.91 µg/mL) | inactive | – | – | – | – | – |
| CCC(O)(Cn1cncn1)c1ccc(Cl)cc1Cl (centres undefined) | 13.6 (≈ 3.89 µg/mL) | > 109 | 3.4 (≈ 0.973 µg/mL) | 0.84 (≈ 0.24 µg/mL) | 3.4 (≈ 0.973 µg/mL) | 3.4 (≈ 0.973 µg/mL) | 6.8 (≈ 1.95 µg/mL) | 13.6 (≈ 3.89 µg/mL) | 3.4 (≈ 0.973 µg/mL) | < 0.1 | 54.5 (≈ 15.6 µg/mL) | 27.3 (≈ 7.81 µg/mL) | 13.6 (≈ 3.89 µg/mL) | – | – | – | – | – | – |
| C[C@@H](c1ncncc1F)[C@](O)(Cn1cncn1)c1ccc(F)cc1F [VORICONAZOLE] | – | 11.2 (≈ 3.91 µg/mL) | 5.6 (≈ 1.96 µg/mL) | 5.6 (≈ 1.96 µg/mL) | 2.8 (≈ 0.978 µg/mL) | 22.3 (≈ 7.79 µg/mL) | 5.6 (≈ 1.96 µg/mL) | 0.17 (≈ 0.0594 µg/mL) | – | – | – | – | – | – | 0.34 (≈ 0.119 µg/mL) | < 0.06 | 0.06 (≈ 0.021 µg/mL) | 0.34 (≈ 0.119 µg/mL) | Dose-dependent effect |
| CCCCCCC(O)(Cn1cncn1)c1cccc(Cl)c1 (centres undefined) | > 102 | 102 (≈ 31.3 µg/mL) | > 102 | 25.3 (≈ 7.79 µg/mL) | 25.3 (≈ 7.79 µg/mL) | 25.3 (≈ 7.79 µg/mL) | > 102 | > 102 | > 102 | > 102 | > 102 | 12.7 (≈ 3.91 µg/mL) | > 102 | – | – | – | – | – | – |
| CCCCCC(O)(Cn1cncn1)c1cccc(F)c1 (centres undefined) | > 113 | > 113 | 14.1 (≈ 3.91 µg/mL) | 14.1 (≈ 3.91 µg/mL) | 14.1 (≈ 3.91 µg/mL) | 14.1 (≈ 3.91 µg/mL) | > 113 | 28.1 (≈ 7.79 µg/mL) | 14.1 (≈ 3.91 µg/mL) | 14.1 (≈ 3.91 µg/mL) | ≥ 113 | 0.87 (≈ 0.241 µg/mL) | 14.1 (≈ 3.91 µg/mL) | – | – | – | – | – | – |

From ChEMBL document CHEMBL4265871, “Novel alkylated azoles as potent antifungals” (Eur J Med Chem, 2017)
